Consider four compounds from ChEMBL document CHEMBL1122445, “Novel fluorinated antifolates. Enzyme inhibition and cytotoxicity studies on 2'- and 3'-fluoroaminopterin” (J Med Chem, 1983).

Molecules are shown by their SMILES. pEC50, pIC50, pKi: −log10 of the molar value.

For test [1], the target named is Dihydrofolate reductase (Lactobacillus casei, UniProt P00381). As to the kind of experiment: Inhibition of dihydrofolate reductase in Lactobacillus casei. The arrangement: species or system Lacticaseibacillus casei. The following applies: read-out: I50. A digest of the protocol: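 L. casei DHFR purified to homogeneity from an MTX-resistant overproducer strain, with enzyme level (4–5 × 10^-9 M) set by MTX titration. […] Rates were taken from the linear 0.5–2 min region. I50 is the concentration halving the rate; Ki is from the Cha equation, correcting for inhibitor depletion.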

In a further test the target is Lacticaseibacillus casei. As to the kind of experiment: Inhibition constant (Ki) was determined in Lactobacillus casei. Format: functional.
Another test has as its system L1210. As to the kind of experiment: Inhibition of growth (cytotoxicity) of L1210 cell line in vitro. The format is functional, cell-based. The following applies: Mus musculus. A digest of the protocol:
(§1)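 About 1 × 10^5 L1210 or HuTu 80 cells in 1 mL of their original medium with inhibitor, 37 °C for 72 h; counted by Coulter counter (10- to 20-fold growth in controls). EC50 = concentration reducing growth 50% versus inhibitor-free controls.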

For the next test, the system named is HuTu80. The test can be described thus: Inhibition of growth (cytotoxicity) of HuTu 80 cell line in vitro. To be noted: Homo sapiens. Format: functional, cell-based. The essentials: as §1
Test [2] has as its target T1, Dihydrofolate reductase (Homo sapiens, UniProt P00374).
T1 sequence (P00374 whole entry): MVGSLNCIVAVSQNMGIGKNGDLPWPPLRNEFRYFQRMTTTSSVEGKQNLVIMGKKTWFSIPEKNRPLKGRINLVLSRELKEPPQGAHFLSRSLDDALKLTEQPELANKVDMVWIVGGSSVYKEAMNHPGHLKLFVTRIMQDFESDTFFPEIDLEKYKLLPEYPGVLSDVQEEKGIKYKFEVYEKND
As to the kind of experiment: Inhibition of dihydrofolate reductase in HeLa cells. The format is cell-based. The following applies: read-out: I50.

The subject of another test is Escherichia coli. As to the kind of experiment: Inhibition constant (Ki) was determined in Escherichia coli. Format: functional. A digest of the protocol:
(§2)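 E. coli MB 1428 MTX-resistant overproducer DHFR purified to homogeneity by MTX affinity chromatography; spectrophotometric assay at pH 7.2 with 40 μM NADPH and 44 μM dihydrofolate (Km 0.44 μM); enzyme 4 to 5×10^-9 M, titrated with MTX. Rates taken over linear 0.5–2 min (<10% substrate used). I50 = half of control rate; Ki from I50 via Cha equation corrected for enzyme-bound inhibitor.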

Test [3] concerns the target T2, Dihydrofolate reductase (Escherichia coli, UniProt P0ABQ4).
T2 sequence (P0ABQ4 whole entry): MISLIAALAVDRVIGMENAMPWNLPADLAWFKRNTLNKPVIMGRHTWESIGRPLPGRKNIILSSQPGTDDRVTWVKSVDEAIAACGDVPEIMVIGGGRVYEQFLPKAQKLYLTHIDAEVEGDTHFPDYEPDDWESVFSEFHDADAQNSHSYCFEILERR
The test can be described thus: Inhibition of dihydrofolate reductase in Escherichia coli. The following applies: read-out: I50. A digest of the protocol: as §2

Dihydrofolate reductase (Lactobacillus casei, UniProt P00381), sequence (P00381 whole entry): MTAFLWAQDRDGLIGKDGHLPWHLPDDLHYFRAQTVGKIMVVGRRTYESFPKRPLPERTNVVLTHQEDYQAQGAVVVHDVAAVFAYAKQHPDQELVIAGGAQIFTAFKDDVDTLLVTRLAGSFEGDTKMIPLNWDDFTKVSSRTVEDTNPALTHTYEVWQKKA

As a reminder, the pKi is the Ki on a negative log10 scale, so that one unit is a factor of ten. What is called pEC50 is the negative decadic logarithm of the EC50, by convention in mol/L. Read a high pEC50 as a small EC50. For `Nc1nc(N)c2nc(CNc3ccc(C(=O)NC(CCC(=O)O)C(=O)O)cc3F)cnc2n1` (configuration not stated), the pIC50 is 8.46 on Dihydrofolate reductase [1], 7.72 at Dihydrofolate reductase [2] and 8.30 at Dihydrofolate reductase [3]. For the same compound, the negative logarithm of the Ki (pKi) was 10.22 on Lacticaseibacillus casei and 10.52 with Escherichia coli. Besides, the pEC50 in the test on L1210 was 9.00; in the test on HuTu80, 8.64.

Regarding `Nc1nc(N)c2nc(CNc3ccc(C(=O)NC(CCC(=O)O)C(=O)O)c(F)c3)cnc2n1` (configuration not stated), the pIC50 was 8.33 on Dihydrofolate reductase [1], 7.57 on Dihydrofolate reductase [2] and 8.00 at Dihydrofolate reductase [3]. Further, the pKi is 10.02 on Lacticaseibacillus casei and 10.10 in the test on Escherichia coli. Moreover, the pEC50 with L1210 is 8.64; with HuTu80, 8.32.

Regarding `Nc1nc(N)c2nc(CNc3ccc(C(=O)N[C@@H](CCC(=O)O)C(=O)O)cc3)cnc2n1` [AMINOPTERIN], the pIC50 was 8.30 on Dihydrofolate reductase [1] and 7.96 on Dihydrofolate reductase [3]. Moreover, the pKi on Lacticaseibacillus casei is 9.96; in the test with Escherichia coli it was 10.05. Also, the values for the pEC50 in the test with L1210 and in the test on HuTu80 were 8.74 and 8.33, respectively.

Regarding `CN(Cc1cnc2nc(N)nc(N)c2n1)c1ccc(C(=O)N[C@@H](CCC(=O)O)C(=O)O)cc1` [METHOTREXATE], the pEC50 in the test on L1210 was 8.49; with HuTu80, 8.35.
